In ChEMBL document CHEMBL2424587, “Antiproliferative activity of abietane diterpenoids against human tumor cells” (J Nat Prod, 2013):
pIC50: −log10 of the molar value. Activity calls are given as the source filed them. The calls are words filed in the database; no cut-off is given here.

Tests used:
HL-60 [1] = assay: Induction of ROS-mediated cell death in human HL60 cells preincubated for 2 hrs in presence of NAC; format: functional, cell-based
In short: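 Antioxidant test in HL-60 cells: NAC 10 mM added with the diterpene, or NAC and diterpene preincubated together for 2 h before addition to cells; cell death then measured.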

HL-60 [2] = assay: Induction of apoptosis in human HL60 cells assessed as reduction in mitochondrial membrane potential at 3 uM after 24 hrs by JC-1 staining-based flow cytometry in presence of bongkrekic acid; format: functional, cell-based
In short: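 HL-60 cells exposed to 3 μM diterpene for 24 h alongside permeability transition pore inhibitors cyclosporin A (25 μM, 24 h) or bongkrekic acid (25−50 μM, 24 h). Apoptosis was scored by flow cytometry. Mitochondrial membrane potential was read by JC-1 fluorescence on flow cytometry.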

HL-60 [3] = assay: Induction of apoptosis in human HL60 cells assessed as reduction in mitochondrial membrane potential at 3 uM after 24 hrs by JC-1 staining-based flow cytometry; format: functional, cell-based
In short: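 ΔΨm in HL-60 cells after 24 h at 3 μM assessed by JC-1 fluorescence on flow cytometry; two separate experiments, each in triplicate.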

HL-60 [4] = assay: Induction of apoptosis in human HL60 cells assessed as release of Smac/DIABLO to cytosolic fraction by Western blotting analysis; format: functional, cell-based
HL-60 [5] = assay: Induction of apoptosis in human HL60 cells assessed as release of AIF to cytosolic fraction by Western blotting analysis; format: functional, cell-based
HL-60 [6] = assay: Induction of apoptosis in human HL60 cells assessed as release of cytochrome c to cytosolic fraction by Western blotting analysis; format: functional, cell-based
HL-60 [7] = assay: Induction of apoptosis in human HL60 cells at 3 uM after 24 hrs by flow cytometry in presence of Z-VAD-FMK; format: functional, cell-based
In short: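 HL-60 cells pretreated with pancaspase inhibitor Z-VAD-FMK (100 μM), then given diterpene (3 μM) for 24 h. Hypodiploid (sub-G1) apoptotic cells were counted by flow cytometry. Mean ± SE of three independent experiments, each in triplicate.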

HL-60 [8] = assay: Induction of apoptosis in human HL60 cells after 24 hrs by flow cytometry in presence of caspase-9 inhibitor Z-LEHD-FMK; format: functional, cell-based
In short: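 HL-60 cells pretreated 1 h with caspase inhibitor, then given diterpene for 24 h; hypodiploid cells counted by flow cytometry; mean ± SE of three independent experiments in triplicate.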

HL-60 [9] = assay: Induction of apoptosis in human HL60 cells assessed as hypodiploid cells at 3 uM by flow cytometry; format: functional, cell-based; settings: TDE = time-dependent effect
HL-60 [10] = assay: Cytotoxicity against human HL60 cells overexpressing neomycin-resistant gene after 72 hrs by MTT assay; format: functional, cell-based
HL-60 [11] = assay: Induction of apoptosis in human HL60 cells using DEVD-pNA as substrate assessed as caspase-3/7 activation at 3 uM after 24 hrs relative to control; format: functional
In short: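 HL-60 cells treated with 3 μM diterpene for 24 h. Lysates were assayed for cleavage of chromogenic tetrapeptide substrates DEVD-pNA (caspase-3/7), IETD-pNA (caspase-8) and LEHD-pNA (caspase-9). Activity is expressed as n-fold over untreated control. Mean ± SE of three independent experiments, each in triplicate.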

HL-60 [12] = assay: Induction of apoptosis in human HL60 cells assessed as procaspase-3 cleavage at 3 uM after 24 hrs by immunoblotting analysis; format: functional, cell-based
In short: (§1)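 HL-60 cells treated 24 h with 3 μM; immunoblots of lysates probed with antibodies that recognize both pro-caspases and cleaved caspases, and for PARP.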

HL-60 [13] = assay: Induction of apoptosis in human HL60 cells assessed as procaspase-4 cleavage at 3 uM after 24 hrs by immunoblotting analysis; format: functional, cell-based; in short: as §1
HL-60 [14] = assay: Induction of apoptosis in human HL60 cells assessed as procaspase-8 cleavage at 3 uM after 24 hrs by immunoblotting analysis; format: functional, cell-based; in short: as §1
HL-60 [15] = assay: Induction of apoptosis in human HL60 cells assessed as procaspase-9 cleavage at 3 uM after 24 hrs by immunoblotting analysis; format: functional, cell-based; in short: as §1
HL-60 [16] = assay: Induction of apoptosis in human HL60 cells assessed as late apoptotic cells at 3 uM after 24 hrs by AnnexinV-FITC/propidium iodide staining-based flow cytometry (reference value: 3.1%); format: functional
In short: (§2)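 HL-60 cells given 3 μM for 24 h, stained with annexin V-FITC and propidium iodide, and analysed by flow cytometry; annexin+/PI− cells scored as early apoptotic and double-positive cells as late; three separate experiments.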

HL-60 [17] = assay: Induction of apoptosis in human HL60 cells assessed as early apoptotic cells at 3 uM after 24 hrs by AnnexinV-FITC/propidium iodide staining-based flow cytometry (reference value: 1.6%); format: functional; in short: as §2
HL-60 [18] = assay: Induction of apoptosis in human HL60 cells assessed as externalization of phosphotidylserine at 3 uM after 24 hrs by AnnexinV-FITC/propidium iodide staining-based flow cytometry; format: functional, cell-based; in short: as §2
HL-60 [19] = assay: Induction of apoptosis in human HL60 cells assessed as DNA fragmentation at 3 uM after 24 hrs by […]; format: functional, cell-based
HL-60 [20] = assay: Induction of apoptosis in human HL60 cells assessed as nuclear chromatin fragmentation after 6 hrs by Hoechst 33258 staining-based fluorescence microscopy; format: functional, cell-based
HL-60 [21] = assay: Induction of apoptosis in human HL60 cells assessed as nuclear chromatin condensation after 6 hrs by Hoechst 33258 staining-based fluorescence microscopy; format: functional, cell-based
HL-60 [22] = assay: Cell cycle arrest in human HL60 cells assessed as accumulation at S phase at 3 uM after 24 hrs by […]propidium iodide staining-based flow cytometry (reference value: 32%); format: functional
HL-60 [23] = assay: Cell cycle arrest in human HL60 cells assessed as accumulation at Sub-G1 phase at 3 uM after 24 hrs by […]propidium iodide staining-based flow cytometry (reference value: 4%); format: functional
HL-60 [24] = assay: Induction of apoptosis in human HL60 cells assessed as hypodiploid cells at 3 uM after 24 hrs by flow cytometry (reference value: 4.4 +/- 0.8%); format: functional
PBMC = assay: Cytotoxicity against human PBMC cells up to 3 uM after 24 hrs by MTT assay; format: cell-based
In short: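 PBMC from heparinized blood of healthy volunteers, isolated on Ficoll-Paque, cultured in parallel with HL-60 cells for 24 h at the stated concentrations; viability measured by MTT; Student's t-test versus untreated control.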

HL-60 [25] = assay: Cytotoxicity against human HL60 cells overexpressing Bcl-XL protein after 72 hrs by MTT assay; format: functional, cell-based; settings: HL-60, 72 h
U-937 [26] = assay: Cytotoxicity against human U937 cells overexpressing Bcl-2 protein after 72 hrs by MTT assay; format: functional, cell-based; settings: U-937, 72 h
MCF7 = assay: Cytotoxicity against human MCF7 cells after 72 hrs by MTT assay; format: functional, cell-based; settings: MCF7, 72 h
In short: (§3)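 MTT assay: 1 × 10^4 exponentially growing cells per well incubated 72 h over a range of compound concentrations; MTT 0.5 mg/mL for 4 h at 37 °C, then 10% SDS in 0.05 M HCl overnight at room temperature in the dark; absorbance at 570 nm. Leukemia and SK-MEL-1 lines grown in RPMI 1640, MCF-7 in DMEM, both with 10% heat-inactivated FBS. IC50 given as mean ± SEM of 3–5 independent experiments, each in triplicate.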

MOLT-3 = assay: Cytotoxicity against human MOLT3 cells after 72 hrs by MTT assay; format: functional, cell-based; settings: MOLT-3, 72 h; in short: as §3
U-937 [27] = assay: Cytotoxicity against human U937 cells after 72 hrs by MTT assay; format: functional, cell-based; settings: U-937, 72 h; in short: as §3

Structure (SMILES) | Activity (HL-60 [1]) | Activity (HL-60 [2]) | Activity (HL-60 [3]) | Activity (HL-60 [4]) | Activity (HL-60 [5]) | Activity (HL-60 [6]) | Activity (HL-60 [7]) | Activity (HL-60 [8]) | Activity (HL-60 [9]) | Activity (HL-60 [10]) | fold change (FC) (HL-60 [11]) | Activity (HL-60 [12]) | Activity (HL-60 [13]) | Activity (HL-60 [14]) | Activity (HL-60 [15]) | Activity (HL-60 [16]) [%] | Activity (HL-60 [17]) [%] | Activity (HL-60 [18]) | Activity (HL-60 [19]) | Activity (HL-60 [20]) | also measured
COc1ccc(C(=O)OC2=C(C(C)C)C(=O)C3=C(C2=O)[C@@]2(C)CCCC(C)(C)[C@@H]2[C@H](O)[C@H]3OC(C)=O)cc1 | inactive | Active | Active | Active | Active | Active | Active | Active | tde | Active | 2 | Active | Active | Active | Active | 30.2 | 30.2 | Active | Active | Active | Activity (HL-60 [21]): Active; Activity (HL-60 [22]): 21%; Activity (HL-60 [23]): 28%; Activity (HL-60 [24]): 34.5%; Activity (PBMC): Non-toxic; pIC50 (HL-60 [25]): 5.54; pIC50 (U-937 [26]): 5.68; pIC50 (MCF7): 5.51; pIC50 (MOLT-3): 5.82; pIC50 (U-937 [27]): 5.85
CC(=O)O[C@H]1C2=C(C(=O)C(OC(=O)c3ccccc3)=C(C(C)C)C2=O)[C@@]2(C)CCCC(C)(C)[C@@H]2[C@@H]1OC(=O)c1ccccc1 | inactive | Active | Active | Active | Active | Active | Active | Active | tde | Active | 2 | Active | Active | Active | Active | 20.7 | 20.7 | Active | Active | Active | Activity (HL-60 [21]): Active; Activity (HL-60 [22]): 16%; Activity (HL-60 [23]): 40%; Activity (HL-60 [24]): 48%; Activity (PBMC): Non-toxic; pIC50 (HL-60 [25]): 5.96; pIC50 (U-937 [26]): 6.22; pIC50 (MCF7): 4.59; pIC50 (MOLT-3): 5.16; pIC50 (U-937 [27]): 5.74
CC(=O)O[C@H]1C2=C(C(=O)C(OC(=O)c3ccc(Cl)cc3)=C(C(C)C)C2=O)[C@@]2(C)CCCC(C)(C)[C@@H]2[C@@H]1O | inactive | Active | Active | Active | Active | Active | Active | Active | tde | Active | 2 | Active | Active | Active | Active | 28.8 | 28.8 | Active | Active | Active | Activity (HL-60 [21]): Active; Activity (HL-60 [22]): 23%; Activity (HL-60 [23]): 32%; Activity (HL-60 [24]): 40.4%; Activity (PBMC): Non-toxic; pIC50 (HL-60 [25]): 5.66; pIC50 (U-937 [26]): 5.96; pIC50 (MCF7): 5.54; pIC50 (MOLT-3): 5.85; pIC50 (U-937 [27]): 5.96
